Data taken from the EternaBench riboswitch data.

Tested on: MS2 coat protein
Assay: apparent Kd, MS2 coat protein; higher = weaker binding; RNA-MaP array; FMN 200 µM where present
Outline: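 Two titrations, one without ligand and one with constant ligand, were run with SNAP-549-labelled MS2 coat protein from 0.7 or 1.5 nM, doubling to 3 µM. The targets were designs transcribed by stalled E. coli RNA polymerase on Illumina sequencing-chip clusters, in 100 mM Tris-HCl pH 7.5, 80 mM KCl, 4 mM MgCl2, BSA, DTT, yeast tRNA and Tween-20. The apparent Kd is the median of filtered per-cluster binding-curve fits, with green signal normalised to red-channel RNA signal and control-cluster median Fmax.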

[1] = designed as: OFF switch for flavin mononucleotide, no ligand
[2] = ligand present: flavin mononucleotide, designed as: OFF switch for flavin mononucleotide
[3] = designed as: ON switch for flavin mononucleotide, no ligand
[4] = ligand present: flavin mononucleotide, designed as: ON switch for flavin mononucleotide

Sequence | apparent Kd [1] [µM] | apparent Kd [2] [µM] | apparent Kd [3] [µM] | apparent Kd [4] [µM]
GACUUGUUAGGAUAUCUUACAUUUGCAUCAUAGUAACCUUUGGAGAAGGGACAUGAGGAUCACCCAUGUUUGGA | 0.0401 | 0.0366 | – | –
CUUCUGUGAGGAUAUUGACCAGUAGCUGACCUAGUACUGGAUGAGAAGGCACAUGAGGAUCACCCAUGUGGCAC | 0.0195 | 0.104 | – | –
CUAAUGUAGACAGGAUAUCCUGGACAUGAGGAUCACCCAUGUGCAUAAAAUGGAGAAGGGUCACGGAGGCCCUGUGGGCAGGGU | – | – | 0.0463 | 0.0099
UUGGACGUCGUAGGAUAUGUAGGAUAUUCCUACAUGAGGAUCACCCAUGUUCACAUGGAAGAAGGACAGAAGGACGAUGUCCAU | – | – | 0.502 | 0.0058
GAUGGAAUAGUCAGGAUAUAAACGUCAGGAUAUGUUUAGAAGGGACAUGAGGAUCACCCAUGUUAAGAUAUGGU | 0.0299 | 0.0876 | – | –
UUGACGGCAGGAUAUACAUGAGGAUCACCCAUGUAAAUUUUUCGUUUAACUUGAAUGUGUAGAAGGGCCAAAAU | 0.0194 | 0.0188 | – | –
UCGUACAUUCGAGGAUAUCGGUGAUAAAUAAUACGAGAAGGCGAUUGUGGGAAUAACGCCUUAGACAUGAGGAUCACCCAUGUA | – | – | 0.0724 | 0.0626
UAUAUAUAGUAAGGAUAUGUAUUAAUUUUGUAAACAGAAGGUACUGACAUGAGGAUCACCCAUGUUUUAGUGUGGGCAUGUAGA | 0.13 | 0.208 | – | –
GCAGCUAAUAUUAUACAUGAGGAUCACCCAUGUUACAUGUGUAAGGAUAUUGAUGUUUAUAUAAACAAGAAGGUACGAAGCUGC | – | – | 0.0205 | 0.0131
GUAGCAUGCCAAGGAUAUUCAUAUAAUAAGUAAACAUGAGGAUCACCCAUGUAGUGAGAGCCUUGGGAGAAGGUGGGAUGCUAC | – | – | 0.0267 | 0.0419
GCGCUUAUACAGAAGGCCAGAGACAUGAGGAUCACCCAUGUUAGAUGGUGGAGGAUAUGUGUUUUAUUACAGAUAGUUGAGCGC | – | – | 0.00638 | 0.00613
AAUAAUAAUGUCAGGAUAUCUAGAGCUUCGGCUCUAGAGAAGGGACAUGAGGAUCACCCAUGUCACUCAAUAAU | 0.0162 | 0.0272 | – | –
UGUCGGAGCAGAGGAUAUUACAUGAGGAUCACCCAUGUAUGAACCAACAGCUGGAAACAGCAAUGUAAGAAGGCUGCUCCGACA | 0.0104 | 0.131 | – | –
CGCUACGUUUCGUAGCAGUGUCAUCGAGAAGGCCCUGACAUGAGGAUCACCCAUGUUGUUACAUGGGAGGAUAUCGAUGAUACC | – | – | 0.0122 | 0.00525
GAGUGGAAGGCCGCUACAUGAGGAUCACCCAUGUGCUAAGCACAGGAUAUCGCGCUAGCCCGGCGCGAGAAGGGUGACGGCCUG | – | – | 0.674 | 0.339
GAGUUUACGUUUGUCACUUAGCGAGAGGAUAUGGAAAACAAGACAUGAGGAUCACCCAUGUACUAUCAGAAGGCUCGAGUACGA | – | – | 0.00726 | 0.00559
GUGGUCAGACAUGAGGAUCACCCAUGUGGAAUAAAUAACACACAGGAUAUCAAAUAUAAAAUAUAUGAGAAGGGUGGAUUGGUG | – | – | – | 0.224
AAGAGUGCAGGAUAUACUUGGUAGGGUAAGAUGAGUGAGUGACAUGAGGAUCACCCAUGUAGAAGGGCAGAGAG | 0.121 | 0.132 | – | –
GGCAAUAUGUAGGAUAUCGUAUCGGAAACGAUACGAGAAGGGCAAACAUGAGGAUCACCCAUGUUCUUCAAGCC | 0.013 | 0.0166 | – | –
CGUGUACGAGGAUAUAGAUUGGAUGACAUGAGGAUCACCCAUGUGAUCGAUCUAUUUGGUUUAGAAGGUGUACAUG | 0.0134 | 0.0142 | – | –
GCUGACGAUGUAGGAUAUCUCGACGAUAAGUCGAGAGAAGGACAUGAGGAUCACCCAUGUCUCCAAACGUCAGCGAGGAAACUC | 0.0161 | 0.0164 | – | –
CUAAUUAGUCAGAAGGUGCUGCCGGAAUCAUAGCAAGGAUAUGACAUGAGGAUCACCCAUGUACAGAUCCUACAUAAAAUCAGG | 0.00573 | 0.00898 | – | –
GUCAGCUCGUGAGGAUAUACAACACUGCUUCUGCAGUGUAUUAAGAUCACAUGAGGAUCACCCAUGUAGAAGGCACGAGCUGAU | 0.0128 | 0.234 | – | –
AAAGCUGAAGGAUAUACUUGGAAAAAAAAAAAAAAAAAAAAACAUGAGGAUCACCCAUGUAGAAGGUCAGAUAA | 0.0482 | 0.0398 | – | –

Sequence | apparent Kd [1] [µM] | apparent Kd [2] [µM] | apparent Kd [3] [µM] | apparent Kd [4] [µM]
UGGUACUAGGGAGGAUAUGGGAAGAUACAUGAGGAUCACCCAUGUUUAAGCAUGCCGAGAGGCAACUAGAAGGCCCUAGUACCU | – | – | 0.357 | 0.018
AUCGUGUUAGGAUAUACACGACGCUGGGUAGCUAGCGGAGGGUAGAAGGGACAUGAGGAUCACCCAUGUUCGGG | 0.157 | 0.282 | – | –
GUCCAGUUAGGAUAUCAAUGCCACAACAUGAGGAUCACCCAUGUUUGGGUCCCUCACCAAUGAGAAGGAACGGGAC | 0.0347 | 0.0991 | – | –
GAGCGGAUGUCAGGAUAUCGCCGCGUGAAAAGGCGAGAAGGGACAUGAGGAUCACCCAUGUACUCAUAGGGCCAGCUUGGGCUA | 0.00971 | 0.0291 | – | –
CAGCUGAAAGUCAGGAUAUCUAGAGCCUCGGCUCUAGAGAAGGGACAUGAGGAUCACCCAUGUCACUCCAGCUG | 0.0184 | 0.02 | – | –
GGAUCCAUCACAGGAUAUGCUGGACUUUGUCCAGCAGAAGGGUGAACAUGAGGAUCACCCAUGUAAAAGGAUCCUAUAUUUAAU | – | – | 0.124 | 0.0249
AUGCCUUAUGUAGGAUAUGCAUAGAGUUGCUAUGCAGAAGGACAUGAGGAUCACCCAUGUAUGUAUACCUUACAUAUCUGGCAU | 0.00834 | 0.0307 | – | –
UUGCUCGUGUGAGGAUAUGCCGCCGUUUCGGCUGCAGAAGGUACUUUAAUACAUGAGGAUCACCCAUGUCUCUGUUGUUUCGUG | – | – | 0.0265 | 0.0269
CCGGAUAUGCAGGAUAUCGAAUCGGAAACGAUUCGAGAAGGGUAUACAUGAGGAUCACCCAUGUGUCCUACCGG | 0.0249 | 0.0316 | – | –
UGCAUGCUAGGAUAUACGAAACAUUAGGGUUCUUUGUGUGAACAUGAGGAUCACCCAUGUAGAAGGAGCGUGCU | 0.151 | 0.0385 | – | –
UUUUAACAUGAGGAUCACCCAUGUGAGGAUAUCGAAAUUUAUAUUUAUAUUAAUAUAUCGAGAAGGCACAUUUU | 0.099 | 0.144 | – | –
UAAUAAUAAUAAUAGCAGAAUUACAUGAGGAUCACCCAUGUAUAGGAUAUCGUCAGGAAUACUGACGAGAAGGAUACAUACUGC | 0.0178 | 0.0256 | – | –
GUAUCUUACCAAGGAUAUUUAAGAUUUGUGUAGACAUGAGGAUCACCCAUGUGGCCUUAGUCACGGGAGAAGGUGGUUUGAUAC | – | – | 0.94 | 0.492
UUGAGGUAGGAGAAGGACAGAGGCGGAAACACAAACAUGAGGAUCACCCAUGUAGGAUAUCCUACCUAACGAGGAUACCUCAAG | 0.0147 | 0.0267 | – | –
AAGAAGUCAGGAUAUCCAUGGCGGCACUUGCGUGGUGGCGUGGAGAAGGGACAUGAGGAUCACCCAUGUAAAGU | 0.049 | 0.0446 | – | –
CUUUCUUGCAAGGAUAUGCAAUUUAUUAUUUAUGCAGAAGGUGCUACAUGAGGAUCACCCAUGUUUCUGGGUUU | 0.146 | 0.208 | – | –
AUAAUGAGAGGAUAUACAUGAGGAUCACCCAUGUUUUUAUCACGUCGUGCUCCAUUACGUAGAAGGCUCAUUUA | 0.0363 | 0.0537 | – | –
AGCGAACAGGCUAACAUGAGGAUCACCCAUGUGGACUCAUGGUAGGAUAUCGGGAAGGAGGAAACCGAGAAGGGCCGGUGAGCA | – | – | 0.0698 | 0.0809
UCAUGCAUAGCGAUAUGAUCGAGAGAUCAUGUCGCUAAAUUUAGAAGGACAUGAGGAUCACCCAUGUAGGAUAUGGGAGCAUGA | – | – | 0.043 | 0.011
GUCAUUAAACAGAAGGUGUUGUACAUGAGGAUCACCCAUGUUUAUCUAAUUAAAUUUGUAAUUAACAAGGAUAUGUACUAAUCG | – | – | 0.231 | 0.131
CUCUUGGCAGGAUAUGCUUUUUUAGACAUGAGGAUCACCCAUGUGAUGAAUAUUGGGUUCGCAGAAGGGCCUGAAU | 0.0541 | 0.0483 | – | –
CCAUGAACAGGAUAUCUUCCUCCGAACAUGAGGAUCACCCAUGUAACUGUGUAGCAUGACAGAGAAGGGUUUAUGG | 0.0995 | 0.0567 | – | –
ACAUUGUUACAGGAUAUCGUUGGUUUUAUCCUGCGAGAAGGGUAUACAUGAGGAUCACCCAUGUUAUCCUCAUU | 0.0187 | 0.0218 | – | –
CCGGAUACGGGUAGCCUGACAUGAGGAUCACCCAUGUAAUACGAGGAUAUGGAUCCUAAUUGGAUCCAGAAGGUGUCAGGCUAC | – | – | 1.31 | 0.734
